Experimental data from ChEMBL document CHEMBL2151014, “Facile water promoted synthesis of 1,2,3-triazolyl dihydropyrimidine-2-thione hybrids - highly potent antibacterial agents” (2012).
In brackets after ≈: the same amount, converted by molar mass. Activity calls are given as the source filed them. No cut-off for these calls is given here.

Experiments:
[1] = system: Staphylococcus aureus; experiment: Antibacterial activity against Staphylococcus aureus after 48 hrs by well diffusion assay; type: functional
Summary of the method: (§1)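 Clinical isolates identified biochemically; maintained on yeast extract–peptone–NaCl agar, pH 7.2, at 28 ± 2 °C. About 1 mL inoculum mixed into molten nutrient agar and poured. A central 5 mm well was cut and filled with 50 μL of compound in 10% DMSO, filter-sterilized, at various concentrations. 10% DMSO served as control. Inhibition zones were read after 48 h at room temperature.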

[2] = system: Streptococcus pneumoniae; experiment: Antibacterial activity against Streptococcus pneumoniae after 48 hrs by well diffusion assay; type: functional; summary of the method: as §1
[3] = system: Pseudomonas aeruginosa; experiment: Antibacterial activity against Pseudomonas aeruginosa after 48 hrs by well diffusion assay; type: functional; summary of the method: as §1
[4] = system: Salmonella typhi; experiment: Antibacterial activity against Salmonella typhi after 48 hrs by well diffusion assay
[5] = Salmonella enterica subsp. enterica serovar Typhi

Row | MIC99 [1] | MIC99 [2] | MIC99 [3] | MIC99 ([4]; Salmonella enterica) | MIC99 [4, 5] | SMILES
1 | 8 µg/mL (≈ 21.3 µM) | 16 µg/mL (≈ 42.6 µM) | 10 µg/mL (≈ 26.6 µM) | 13 µg/mL (≈ 34.6 µM) |  | Cc1ccc(C2C=C(c3nnn(Cc4ccccc4)c3C)NC(=S)N2)cc1 (configuration not stated)
2 | inactive | 33 µg/mL (≈ 74.9 µM) | inactive |  | inactive | Cc1c(C2=CC(c3ccccc3Br)NC(=S)N2)nnn1Cc1ccccc1 (configuration not stated)
3 | 95 µg/mL (≈ 216 µM) | 44 µg/mL (≈ 99.9 µM) | 100 µg/mL (≈ 227 µM) | 120 µg/mL (≈ 272 µM) |  | Cc1c(C2=CC(c3ccc(Br)cc3)NC(=S)N2)nnn1Cc1ccccc1 (configuration not stated)
4 | 10 µg/mL (≈ 25.3 µM) | 10 µg/mL (≈ 25.3 µM) | 9 µg/mL (≈ 22.7 µM) | 20 µg/mL (≈ 50.5 µM) |  | Cc1c(C2=CC(c3ccc(Cl)cc3)NC(=S)N2)nnn1Cc1ccccc1 (configuration not stated)
5 | inactive | 40 µg/mL (≈ 102 µM) | 10 µg/mL (≈ 25.5 µM) |  | inactive | COc1ccc(C2C=C(c3nnn(Cc4ccccc4)c3C)NC(=S)N2)cc1 (configuration not stated)
6 | inactive | 42 µg/mL (≈ 99.6 µM) | inactive | 32 µg/mL (≈ 75.9 µM) |  | COc1ccc(C2C=C(c3nnn(Cc4ccccc4)c3C)NC(=S)N2)c(OC)c1 (configuration not stated)
7 | 37 µg/mL (≈ 98.5 µM) | 19 µg/mL (≈ 50.6 µM) | 18 µg/mL (≈ 47.9 µM) | 25 µg/mL (≈ 66.6 µM) |  | Cc1ccccc1C1C=C(c2nnn(Cc3ccccc3)c2C)NC(=S)N1 (configuration not stated)
8 | 10 µg/mL (≈ 22.5 µM) | 20 µg/mL (≈ 45 µM) | 10 µg/mL (≈ 22.5 µM) | 15 µg/mL (≈ 33.8 µM) |  | CN(C)[C@@H]1C(O)=C(C(N)=O)C(=O)[C@@]2(O)C(O)=C3C(=O)c4c(O)cccc4[C@@](C)(O)[C@H]3C[C@@H]12 [TETRACYCLINE]
9 | 10 µg/mL (≈ 27.7 µM) | 19 µg/mL (≈ 52.6 µM) | 12 µg/mL (≈ 33.2 µM) | 18 µg/mL (≈ 49.8 µM) |  | Cc1c(C2=CC(c3ccccc3)NC(=S)N2)nnn1Cc1ccccc1 (configuration not stated)
10 | 22 µg/mL (≈ 50 µM) | 35 µg/mL (≈ 79.5 µM) | 24 µg/mL (≈ 54.5 µM) | 90 µg/mL (≈ 204 µM) |  | Cc1c(C2=CC(c3cccc(Br)c3)NC(=S)N2)nnn1Cc1ccccc1 (configuration not stated)
11 | 20 µg/mL (≈ 49.2 µM) | 20 µg/mL (≈ 49.2 µM) | 20 µg/mL (≈ 49.2 µM) | 80 µg/mL (≈ 197 µM) |  | Cc1c(C2=CC(c3ccc([N+](=O)[O-])cc3)NC(=S)N2)nnn1Cc1ccccc1 (configuration not stated)
12 | 85 µg/mL (≈ 224 µM) | 100 µg/mL (≈ 264 µM) | 130 µg/mL (≈ 343 µM) |  | inactive | Cc1c(C2=CC(c3ccc(F)cc3)NC(=S)N2)nnn1Cc1ccccc1 (configuration not stated)
13 | 43 µg/mL (≈ 99.9 µM) | 25 µg/mL (≈ 58.1 µM) | inactive |  | inactive | Cc1c(C2=CC(c3ccc(Cl)cc3Cl)NC(=S)N2)nnn1Cc1ccccc1 (configuration not stated)
